Screening results from PubChem.
NadD block: blocks S. aureus nicotinate mononucleotide adenylyltransferase. purified NadD enzyme, colorimetric absorbance read-out. inhibition, % at 20 µM. actives 0.78% (n = 360,000). AID 602399; in the data active means inhibition above about 26%
core dimer inh: HCV core protein dimerization inhibition; TR-FRET GST/Flag-core106 dimerization, 1536-well; inhibition, % at 5 µM; actives 0.33% (n = 300,000); AID 1899;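 active means inhibition above the mean of all tested compounds plus 3 SD, set per screening campaign, cut at about 45% in these data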
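Test system: GST/Flag-tagged HCV core106 proteins; Medium: KF-containing HEPES buffer, pH 7.45, DTT, CHAPS, BSA; Times: compound-protein-antibody incubation 4 h at 22.5 °C; Detection: TR-FRET 671 and 617 nm emission; Benchmarks: wells lacking GST-core106 and wells with excess unlabelled core106.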
ABHD5 PLIN5 PPI: ABHD5-PLIN5 protein interaction inhibition; Q00G26+Q8WTS1; AID 602281; actives 0.78% (n = 360,000); Split G. princeps luciferase complementation, luminescence, 4 h; inhibition, % at 4 µM;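 active means inhibition above the mean inhibition across every tested compound plus 3 SD, cut at about 22% in these data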;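 further: 0% = DMSO only wells and the 100% control is not disclosed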
rCAG binder: binds r(CAG) RNA repeats. r(CAG) RNA repeat, TO-PRO-1 dye displacement fluorescence. inhibition, % at 3 µM. actives 1.3% (n = 370,000). AID 651821;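 active means inhibition above the plate cutoff, the mean of all test compounds on that plate plus 3 SD, cut at about 35% in these data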;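 further: 0% = DMSO alone and 100% = 100 µM mitoxantrone as full dye displacement; higher means more dye released from RNA so lower well fluorescence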
ABHD5-PLIN5 conf: confirmation of human ABHD5-PLIN5 interaction inhibitors; shares compounds with ABHD5 PLIN5 PPI; biochemical ABHD5-PLIN5 interaction, luminescence; inhibition, % at 4 µM; actives 67% (n = 2,200); AID 651612; in the data active means inhibition above about 23%;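 further: 0% = DMSO vehicle wells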
HNF4 split-luc: HNF4 split-luciferase signal hit, counter-screen; actives 77% (n = 2,200); shares compounds with ABHD5 PLIN5 PPI; AID 651674; inhibition, % at 4 µM; HNF4 dimerization, luminescence, biochemical;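 active means mean inhibition across replicate wells exceeding the computed hit threshold, cut at about 13% in these data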;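 further: light from luciferase halves that rejoin when HNF4 fusion proteins dimerize; 0% = DMSO only wells and the 100% control is not given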
Target sequence (P41235 whole entry, looked up, the tested form may be a part): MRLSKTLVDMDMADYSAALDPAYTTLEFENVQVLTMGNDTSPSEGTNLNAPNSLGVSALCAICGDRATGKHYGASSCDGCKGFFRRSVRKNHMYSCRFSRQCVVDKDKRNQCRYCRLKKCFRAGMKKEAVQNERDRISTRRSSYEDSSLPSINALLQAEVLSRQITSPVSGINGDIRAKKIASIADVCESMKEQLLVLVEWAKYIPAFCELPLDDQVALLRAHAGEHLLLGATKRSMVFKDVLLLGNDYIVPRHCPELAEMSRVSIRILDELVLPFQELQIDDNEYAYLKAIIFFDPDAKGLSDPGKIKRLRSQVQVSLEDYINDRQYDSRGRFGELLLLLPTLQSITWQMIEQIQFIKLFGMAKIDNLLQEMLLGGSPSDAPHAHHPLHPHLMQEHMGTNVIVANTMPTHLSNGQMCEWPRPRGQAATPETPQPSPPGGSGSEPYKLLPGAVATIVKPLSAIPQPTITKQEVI
* marks the source's active call; other numbers are inactive results; / = not tested or not shown. Only some compounds are listed: those with a hit (about 2.6% of all), similar ones and a draw of the others.

SMILES	NadD block	core dimer inh	ABHD5 PLIN5 PPI	rCAG binder	ABHD5-PLIN5 conf	HNF4 split-luc
O=C(O)CCC(=O)Nc1ccc(SSc2ccc(NC(=O)CCC(=O)O)cc2)cc1	-3.6	-0.4	43.9*	18.9	46.5*	115.0*
Cc1ccc2c(c1)c1c3n2CCN(C(=O)C2CC2)C3CCC1 (centres undefined)	-5.8	-8.3	3.5	8.3	/	/
CC(=O)C(=Cc1ccc(Cl)cc1)C(=O)c1ccccc1	-0.1	/	85.2*	1.2	102.3*	97.9*
COc1ccc(OC)c2sc(NC(=O)C(C)C)nc12	-3.3	6.2	4.5	0.0	/	/
Cc1ccc(-c2nc(=S)c3c(n2Cc2ccco2)CCCC3)cc1	24.4	/	13.2	5.1	/	/
Cc1ccc2nc(N(CCN(C)C)C(=O)/C=C/c3cccs3)sc2c1	6.3	1.8	35.0*	-0.6	17.7	6.0
CCOC(=O)C1=CCN(S(=O)(=O)c2ccc(C)cc2)C1c1cccc(C)c1 (centres undefined)	-8.3	/	-5.5	0.7	/	/
C=C1C(=O)OC2C=C(CO)C3OC3C3OC3(C)CC(OC(=O)/C(=C/C)COC(C)=O)C12 (centres undefined)	-2.3	/	52.5*	1.3	73.5*	82.3*
CCCCOC(=O)Nc1cc(C(=O)OC)ccc1C(=O)OC	-4.1	5.8	27.6*	/	42.6*	5.5
COc1cccc(CNC(=O)[C@H]2CCCN2C(=O)[C@H]2CCCN2C(=O)c2ccc(F)c(F)c2)c1	/	/	/	0.0	/	/
COc1ccc(-c2n(CC(=O)OC3CC(C)CCC3C(C)C)c3ccccc3[n+]2C)cc1 (centres undefined)	6.5	/	17.7	2.2	/	/
CC(C)c1ccc(/C=C(\c2nc3ccccc3[nH]2)S(=O)(=O)c2ccccc2)cc1	6.6	11.7	75.4*	0.5	89.8*	71.5*
Cc1nn(CC(=O)Nc2ccccn2)c(C)c1[N+](=O)[O-]	-1.9	-12.7	72.6*	0.2	1.8	-4.2
COc1ccc(N2CCN(Cc3nc4scc(-c5cccs5)c4c(=O)[nH]3)CC2)cc1	3.3	-6.9	-4.3	3.4	/	/
COCCN(C)Cc1nc(C(c2ccccc2)c2ccccc2)no1	-0.2	-1.0	-9.6	-6.8	/	/
COC(=O)[C@]12C[C@H](CC(=O)N3CCN(C(=O)C4CC4)CC3)C(=O)N(Cc3ccc(Cl)cc3Cl)C1=C[C@H](C(C)(C)C)O[C@@H]2C	/	/	/	7.7	/	/
CN(C)CCCN(C(=O)CCc1ccccc1)c1nc2ccc(Cl)cc2s1	0.1	-12.1	39.4*	1.9	23.8*	0.6
O=C(O)/C=C/C(=O)c1ccc(O)cc1	-5.8	1.9	86.3*	-2.0	96.1*	104.4*
CCOc1ccccc1-c1noc(CCC(=O)Nc2cccnc2)n1	-5.6	-2.2	-1.9	-4.5	/	/
COc1ccc(CNC(=O)c2cccnc2Sc2ccc(C)c(C)c2)cc1	1.6	5.3	16.1	0.6	/	/
COc1ccc(/C=C\C(=O)CC(O)(c2ccccc2)C(F)(F)F)cc1 (centres undefined)	-6.5	0.0	52.9*	-8.8	78.6*	54.9*
CCS(=O)(=O)c1ncc(Cl)c(C(=O)Nc2ccc(S(=O)(=O)N3CCC(C)CC3)cc2)n1	-2.9	13.6	73.3*	13.1	98.8*	103.4*
Cc1ccc(CC#N)c(-c2c(CC#N)ccc(C)c2C)c1C	-5.4	/	1.7	-0.5	/	/
O=C(NCCc1ccccc1)OCc1cn(Cc2ccc(C(F)(F)F)cc2)nn1	/	/	/	-2.3	/	/
Cc1cc(C(=O)CSc2nnc(N)s2)c(C)n1Cc1ccco1	-4.9	22.8	-1.1	6.9	/	/
SMILES	NadD block	core dimer inh	ABHD5 PLIN5 PPI	rCAG binder	ABHD5-PLIN5 conf	HNF4 split-luc
CN(C)CCCN(C(=O)/C=C/c1cccs1)c1nc2ccc(F)cc2s1	-4.4	-1.8	38.7*	4.3	20.4	24.3*
COc1cc(C)ccc1S(=O)(=O)NC(=O)C1(C)CCN1C(=O)Cc1ccc(C(C)(C)C)cc1 (centres undefined)	-1.3	/	8.1	28.1	/	/
CC1CCCCN1S(=O)(=O)c1ccc(C(=O)N(CCCN(C)C)c2nc3ccc(Br)cc3s2)cc1 (centres undefined)	0.2	-27.5	24.2*	-1.6	14.9	9.3
CCOC(=O)c1sc2nc(OCc3cccnc3)cc(C)c2c1N	2.1	/	7.3	16.1	/	/
O=C(CSc1nnc(COc2ccccc2)n1Cc1ccco1)NCc1ccco1	16.3	43.0	37.0*	14.7	44.1*	54.4*
Oc1c(CN2CCCC(C(F)(F)F)C2)cc(Cl)c2ccccc12 (centres undefined)	2.9	-3.7	23.9*	6.7	9.5	12.3
COc1ccccc1Cc1c(-c2ccc(C)cc2)nc2ccc(C)cn12	/	/	/	4.8	/	/
N#C/C(=C\c1cccc(Br)c1)C(=O)N1CCCCC1	-1.2	-0.5	24.1*	-3.0	71.3*	53.4*
COc1ccccc1N1CCN(CCN2C(=O)CC(=C3c4ccccc4-c4ccccc43)C2=O)CC1	/	24.3	/	/	/	/
CCCCCCCCCCCCCCCC[n+]1ccc(/C=N/O)cc1	19.6	-18.1	30.6*	15.1	11.0	7.2
O=C(NC1CCCCC1)C(c1ccccc1F)n1c(=O)c(-c2ccco2)nc2ccccc21 (centres undefined)	/	/	71.6*	30.7	85.3*	31.2*
CC1CCCCN1Cc1c(O)ccc2c(=O)c(-c3nc4ccccc4s3)c(N)oc12 (centres undefined)	13.8	2.1	29.4*	21.8	7.0	7.8
CCCCCCCCC(=O)NNC(=O)c1c(O)c2ccccc2n(CCC)c1=O	-1.8	5.0	2.5	7.0	/	/
Cc1ccc(-n2c(Cc3cccs3)nnc2SCc2ccc(Br)cc2)cc1	/	/	/	1.7	/	/
COC(=O)[C@@]1(Cc2ccc(F)cc2)[C@H]2c3cc(C(=O)N(C)C)n(CCCNc4ncc(C(F)(F)F)cc4Cl)c3C[C@H]2CN1C(=O)c1ccccc1	1.7	/	24.9*	15.6	7.9	5.2
O=C(CCC1CCN(C(=O)C2CC=CCC2)CC1)Nc1ccccc1 (centres undefined)	0.4	/	-2.3	2.1	/	/
Cn1cccc1/C=C1\CC(C(C)(C)C)C/C(=C\c2cccn2C)C1=O (centres undefined)	-1.4	0.0	25.5*	-2.2	12.4	25.9*
CNC[C@H](Cc1ccccc1)NC[C@@H](Cc1cccc2ccccc12)NCCc1ccc(C)cc1	16.6	-12.6	39.4*	11.4	5.5	13.7*
O=[N+]([O-])/C=C/c1cc2ccccc2[nH]1	-3.8	-1.5	40.9*	3.2	71.4*	58.1*
OCCCNc1ncnc2c1ncn2[C@H]1CN(Cc2ccco2)C[C@@H](CO)O1	-1.2	/	8.3	1.2	/	/
Cc1ccccc1-n1c(=O)cc(N2CCN(C(=O)c3ccco3)CC2)[nH]c1=O	-1.7	-13.2	24.9*	1.3	3.7	7.3
OC1(C#Cc2c(-c3ccsc3)sc3ccccc23)CCCCC1	/	/	/	6.1	/	/
O=[N+]([O-])c1ccc(N2CCN(S(=O)(=O)c3ccccc3)CC2)cc1NCCN1CCOCC1	-5.0	7.9	23.3*	0.2	1.6	8.8
Cc1cc(C)c2sc(N(CCCN(C)C)C(=O)CN3C(=O)c4ccccc4C3=O)nc2c1	-8.7	-0.9	24.1*	6.5	13.7	4.2
O=S(=O)(Nc1cccc(-c2ccc(N3CCCCCC3)nn2)c1)c1ccccc1F	12.3	-0.2	-2.9	10.8	/	/
O=C(Nc1nnc([C@H]2C[C@H](O)[C@@H](CO)O2)s1)Nc1ccccc1C(F)(F)F	-4.3	/	7.6	2.0	/	/
